Experimental data: ChEMBL document CHEMBL1122081, “2-(Aminomethyl)phenols, a new class of saluretic agents. 4. Effects of oxygen and/or nitrogen substitution” (J Med Chem, 1982)

Assays:
Conditions in all cases: in vivo
Canis familiaris [1] = experiment: Saluretic property was estimated by the excretion of Na+ in dog administered intravenously; microequiv of Na+/min at 5 mg/kg iv stat, 100-249; assay type: ADME, organism-based, Canis lupus familiaris; design: dose 5 mg/kg, route intravenous
Outline: (§1)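 Dogs of 15-20 kg were given a single stat intravenous dose of 5 mg/kg and Na+ excretion was measured in microequiv/min. The score is the average of two dogs, or three where designated.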

Rattus norvegicus [2] = experiment: Saluretic property was estimated by the excretion of Na+ in rat administered orally; microequiv of Na+ at 81 mg/kg […]; assay type: ADME, organism-based; design: dose 81 mg/kg
Outline: (§2)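 Rats dosed orally; urinary Na+ excretion (microequiv) scored per dose level. Each score is the geometric mean of three animals per cage, with three cages per dose.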

Rattus norvegicus [3] = experiment: Saluretic property was estimated by the excretion of Na+ in rat administered orally; microequiv of Na+ at 50 mg/kg […]; assay type: ADME, organism-based; design: dose 50 mg/kg; outline: as §2
Rattus norvegicus [4] = experiment: Saluretic property was estimated by the excretion of Na+ in rat administered orally; microequiv of Na+ at 16.5 mg/kg […]; assay type: ADME, organism-based; design: dose 16.5 mg/kg; outline: as §2
Rattus norvegicus [5] = experiment: Saluretic property (excretion of Na+ in rat after PO dosing); assay type: ADME, organism-based; outline: as §2
Rattus norvegicus [6] = experiment: Saluretic property was estimated by the excretion of Na+ in rat administered orally; microequiv of Na+ at 5 mg/kg […]; assay type: ADME, organism-based; design: dose 5 mg/kg; outline: as §2
Rattus norvegicus [7] = organism: Rattus norvegicus; experiment: Saluretic property (excretion of Na+ in rat); assay type: ADME, organism-based; outline: as §2
Canis familiaris [8] = experiment: Saluretic property was estimated by the excretion of Na+ in dog administered intravenously; microequiv of Na+/min at 5 mg/kg iv stat, 0-99; assay type: ADME, organism-based, Canis lupus familiaris; design: dose 5 mg/kg, route intravenous; outline: as §1
Canis familiaris [9] = experiment: Saluretic property was estimated by the excretion of Na+ in dog administered intravenously; microequiv of Na+/min at 5 mg/kg iv stat, 600-799; assay type: ADME, organism-based, Canis lupus familiaris; design: dose 5 mg/kg, route intravenous; outline: as §1
Canis familiaris [10] = experiment: Saluretic property was estimated by the excretion of Na+ in dog administered intravenously; microequiv of Na+/min at 5 mg/kg iv stat, 400-599; assay type: ADME, organism-based, Canis lupus familiaris; design: dose 5 mg/kg, route intravenous; outline: as §1
Canis familiaris [11] = experiment: Saluretic property was estimated by the excretion of Na+ in dog administered intravenously; microequiv of Na+/min at 5 mg/kg iv stat, […]; assay type: ADME, organism-based, Canis lupus familiaris; design: dose 5 mg/kg, route intravenous; outline: as §1
Rattus norvegicus [12] = experiment: Saluretic property was estimated by the excretion of Na+ in rat administered orally; microequiv of Na+ at 1 mg/kg […]; assay type: ADME, organism-based; design: dose 1 mg/kg; outline: as §2
Canis familiaris [13] = experiment: Saluretic property was estimated by the excretion of Na+ in dog administered intravenously; microequiv of Na+/min at 5 mg/kg iv stat, 250-399; assay type: ADME, organism-based, Canis lupus familiaris; design: dose 5 mg/kg, route intravenous; outline: as §1
Canis familiaris [14] = experiment: Saluretic property was estimated by the excretion of Na+ in dog administered intravenously; microequiv of Na+/min at 5 mg/kg iv stat, >900; assay type: ADME, organism-based, Canis lupus familiaris; design: dose 5 mg/kg, route intravenous; outline: as §1
Canis familiaris [15] = experiment: Saluretic property was estimated by the excretion of Na+ in dog administered intravenously; microequiv of Na+/min at 5 mg/kg iv stat, 800-899; assay type: ADME, organism-based, Canis lupus familiaris; design: dose 5 mg/kg, route intravenous; outline: as §1

SMILES | Saluretic potency (Rattus norvegicus [4]) | Saluretic potency (Rattus norvegicus [5]) | Saluretic potency (Rattus norvegicus [7]) | Saluretic potency (Canis familiaris [8]) | also measured
CCOC(=O)COc1c(I)cc(C(C)(C)C)cc1CN.Cl | – | – | – | – | Saluretic potency (Canis familiaris [1]): 100 u equiv min-1; Saluretic potency (Rattus norvegicus [2]): < 0.3 u equiv; Saluretic potency (Rattus norvegicus [3]): < 0.2 u equiv
CCCCNCc1cc(C(C)(C)C)cc(I)c1O.Cl | 2.7 u equiv | 3.3 u equiv | – | – | Saluretic potency (Canis familiaris [9]): 600 u equiv min-1; Saluretic potency (Rattus norvegicus [6]): 1.4 u equiv
CCNS(=O)(=O)Oc1c(I)cc(C(C)(C)C)cc1CN.Cl | 1.4 u equiv | 2.4 u equiv | 2.9 u equiv | – | Saluretic potency (Canis familiaris [10]): 400 u equiv min-1; Saluretic potency (Rattus norvegicus [6]): 0.5 u equiv
CC(C)(C)c1cc(I)c(OS(C)(=O)=O)c(CN)c1.Cl | – | < 0.2 u equiv | < 0.3 u equiv | – | –
CC(C)(C)c1cc(I)c(OS(=O)(=O)c2ccccc2)c(CN)c1.Cl | 0.6 u equiv | 1.8 u equiv | 2.4 u equiv | – | Saluretic potency (Rattus norvegicus [6]): 0.4 u equiv
CC(C)(C)c1cc(I)c(O)c(CNC2=NCCO2)c1 | – | < 0.2 u equiv | < 0.3 u equiv | – | –
CC(C)(C)c1cc(I)c(O)c(CNC2=NCCN2)c1 | – | < 0.2 u equiv | < 0.3 u equiv | 0 u equiv min-1 | –
COc1c(I)cc(C(C)(C)C)cc1C[N+](C)(C)C.[I-] | – | – | – | 0 u equiv min-1 | –
CC(C)(C)c1cc(I)c(O)c(C[N+](C)(C)C)c1.[I-] | – | 0.2 u equiv | < 0.3 u equiv | 0 u equiv min-1 | –
CC(C)(C)c1cc(I)c(O)c(CN=C(N)N)c1 | – | < 0.2 u equiv | < 0.3 u equiv | – | –
CC(C)(C)OC(=O)NCc1cc(C(C)(C)C)cc(I)c1O | – | < 0.2 u equiv | < 0.3 u equiv | – | –
CC(C)(C)c1cc(Cl)c2c(c1)CNC(=O)CO2 | – | < 0.2 u equiv | < 0.3 u equiv | – | –
O=C(NCc1c(O)c(Cl)cc(Cl)c1Cl)C(F)(F)F | 0.6 u equiv | 1.8 u equiv | 2.4 u equiv | – | Saluretic potency (Rattus norvegicus [6]): 0.4 u equiv
NCC(=O)NCc1c(O)c(Cl)cc(Cl)c1Cl | – | < 0.2 u equiv min-1 | < 0.3 u equiv | – | Saluretic potency (Canis familiaris [1]): 100 u equiv min-1
COc1c(Cl)cc(Cl)c(Cl)c1CN.Cl | – | < 0.2 u equiv | < 0.3 u equiv | 0 u equiv min-1 | –
CN1CCN(Cc2cc(C(C)(C)C)cc(Cl)c2O)CC1.Cl | – | < 0.2 u equiv | < 0.3 u equiv | 0 u equiv min-1 | –
CC(C)(C)c1cc(I)c(O)c(CNC2=NCCS2)c1 | – | < 0.2 u equiv | < 0.3 u equiv | – | –
CC(C)(C)c1cc(I)c(OS(=O)(=O)O)c(CN)c1 | 1.4 u equiv | 2.4 u equiv | 2.9 u equiv | – | Saluretic potency (Rattus norvegicus [6]): 0.5 u equiv
CC(C)(C)c1cc(I)c(O)c(Cn2cnnn2)c1 | – | < 0.2 u equiv | < 0.3 u equiv | – | Saluretic potency (Canis familiaris [1]): 100 u equiv min-1
O=C(NCc1c(O)c(Cl)cc(Cl)c1Cl)C(Cl)(Cl)Cl | – | < 0.2 u equiv | < 0.3 u equiv | – | Saluretic potency (Canis familiaris [13]): 400 u equiv min-1
O=CNCc1c(O)c(Cl)cc(Cl)c1Cl | – | < 0.2 u equiv | < 0.3 u equiv | 0 u equiv min-1 | –
Cl.NCc1c(O)c(Cl)cc(Cl)c1Cl | 1.4 u equiv | 2.4 u equiv | 2.9 u equiv | – | Saluretic potency (Canis familiaris [15]): 800 u equiv min-1; Saluretic potency (Rattus norvegicus [6]): 0.5 u equiv

More lines, main results first:

Saluretic potency (Rattus norvegicus [4]) | Saluretic potency (Rattus norvegicus [5]) | Saluretic potency (Rattus norvegicus [7]) | Saluretic potency (Canis familiaris [8]) | SMILES | also measured
0.6 u equiv | 1.8 u equiv | 2.4 u equiv | – | CN(C)S(=O)(=O)Oc1c(I)cc(C(C)(C)C)cc1CN.Cl | Saluretic potency (Rattus norvegicus [6]): 0.4 u equiv
– | < 0.2 u equiv | < 0.3 u equiv | 0 u equiv min-1 | CCN(CC)C(=O)COc1c(I)cc(C(C)(C)C)cc1CN.Cl | –
– | < 0.2 u equiv | < 0.3 u equiv | – | CC(C)(C)c1cc(I)c(O)c(CNC2=NCCC2)c1.Cl | –
0.5 u equiv | 1.2 u equiv | 1.5 u equiv | 0 u equiv min-1 | CC(C)(C)c1cc(I)c(O)c(CNCCN)c1.Cl | Saluretic potency (Rattus norvegicus [6]): 0.3 u equiv
– | < 0.2 u equiv | < 0.3 u equiv | – | CC(C)(C)c1cc(I)c(O)c(CNC2CCCCC2)c1.Cl | –
– | < 0.2 u equiv | < 0.3 u equiv | 0 u equiv min-1 | COc1c(I)cc(C(C)(C)C)cc1CN.Cl | –
– | < 0.2 u equiv | < 0.3 u equiv | – | CC(C)(C)c1cc(I)c(OCC(N)=O)c(CN)c1.Cl | Saluretic potency (Canis familiaris [1]): 100 u equiv min-1
3.3 u equiv | 3.6 u equiv | – | – | CNCc1cc(C(C)(C)C)cc(I)c1O | Saluretic potency (Canis familiaris [11]): 250 u equiv min-1; Saluretic potency (Rattus norvegicus [12]): 0.7 u equiv; Saluretic potency (Rattus norvegicus [6]): 2.6 u equiv
– | – | – | 0 u equiv min-1 | CC(C)(C)c1cc(Cl)c(O)c(C[n+]2ccc(N)cc2)c1.[Cl-] | –
0.4 u equiv | 0.7 u equiv | 0.9 u equiv | – | CC(C)(C)c1cc(I)c2c(c1)CNC(=O)O2 | –
2.7 u equiv | 3.3 u equiv | – | 0 u equiv min-1 | CN(C)Cc1cc(C(C)(C)C)cc(I)c1O | Saluretic potency (Rattus norvegicus [6]): 1.4 u equiv
– | < 0.2 u equiv | < 0.3 u equiv | 0 u equiv min-1 | CC(C)(C)c1cc(Cl)c(O)c(C[n+]2ccccc2)c1.[Cl-] | –
0.5 u equiv | 1.2 u equiv | 1.5 u equiv | – | CC(C)(C)c1cc(I)c(O)c(CNS(=O)(=O)O)c1 | Saluretic potency (Rattus norvegicus [6]): 0.3 u equiv
– | < 0.2 u equiv | < 0.3 u equiv | 0 u equiv min-1 | CC(C)(C)c1cc(I)c(O)c(CNC(N)=O)c1 | –
– | < 0.2 u equiv | < 0.3 u equiv | 0 u equiv min-1 | CC(C)(C)c1cc(Cl)c(O)c(CNS(N)(=O)=O)c1 | –
0.5 u equiv | 1.2 u equiv | 1.5 u equiv | 0 u equiv min-1 | O=C(CCl)NCc1c(O)c(Cl)cc(Cl)c1Cl | Saluretic potency (Rattus norvegicus [6]): 0.3 u equiv
– | < 0.2 u equiv | < 0.3 u equiv | – | CC(C)(C)c1cc(I)c2c(c1)CNS(=O)(=O)O2 | –
– | < 0.2 u equiv | < 0.3 u equiv | – | Oc1c(Cl)cc(Cl)c(Cl)c1CN1CCOCC1 | Saluretic potency (Canis familiaris [1]): 100 u equiv min-1
– | < 0.2 u equiv | < 0.3 u equiv | 0 u equiv min-1 | Oc1c(Cl)cc(Cl)c(Cl)c1CN1CCCCC1 | –
– | < 0.2 u equiv | < 0.3 u equiv | – | CC(C)(C)c1cc(Cl)c(O)c(/C=N/N=C(/N)S)c1 | Saluretic potency (Canis familiaris [1]): 100 u equiv min-1
– | < 0.2 u equiv | < 0.3 u equiv | 0 u equiv min-1 | CC(C)(C)c1cc(Cl)c2c(c1)CNCCO2.Cl | –
– | < 0.2 u equiv | < 0.3 u equiv | – | CC(C)(C)c1cc(Cl)c(O)c(/C=N/N=C(N)N)c1 | Saluretic potency (Canis familiaris [1]): 100 u equiv min-1
4.2 u equiv | 3.9 u equiv | – | – | CC(C)(C)c1cc(Cl)c(O)c(CN)c1.Cl | Saluretic potency (Rattus norvegicus [12]): 2.1 u equiv; Saluretic potency (Canis familiaris [14]): > 900 u equiv min-1; Saluretic potency (Rattus norvegicus [6]): 3.6 u equiv
4.2 u equiv | 3.9 u equiv | – | – | CC(C)(C)c1cc(I)c(O)c(CN)c1.Cl | Saluretic potency (Rattus norvegicus [12]): 2.1 u equiv; Saluretic potency (Canis familiaris [14]): > 900 u equiv min-1; Saluretic potency (Rattus norvegicus [6]): 3.6 u equiv
– | < 0.2 u equiv | < 0.3 u equiv | – | CN(Cc1c(O)c(Cl)cc(Cl)c1Cl)CC1CCCO1 (centres undefined) | Saluretic potency (Canis familiaris [13]): 250 u equiv min-1
